Reference: ChEMBL document CHEMBL1136939, “Fluorinated isatin derivatives. Part 2. New N-substituted 5-pyrrolidinylsulfonyl isatins as potential tools for molecular imaging of caspases in apoptosis” (J Med Chem, 2009)

Key:
[1] = target: T1, Caspase-1 (Homo sapiens, UniProt P29466); assay: Inhibition of human recombinant caspase 1 assessed as accumulation of cleaved fluorogenic 7-amino-4-methylcoumarin after 10 mins
T1 sequence (P29466 whole entry): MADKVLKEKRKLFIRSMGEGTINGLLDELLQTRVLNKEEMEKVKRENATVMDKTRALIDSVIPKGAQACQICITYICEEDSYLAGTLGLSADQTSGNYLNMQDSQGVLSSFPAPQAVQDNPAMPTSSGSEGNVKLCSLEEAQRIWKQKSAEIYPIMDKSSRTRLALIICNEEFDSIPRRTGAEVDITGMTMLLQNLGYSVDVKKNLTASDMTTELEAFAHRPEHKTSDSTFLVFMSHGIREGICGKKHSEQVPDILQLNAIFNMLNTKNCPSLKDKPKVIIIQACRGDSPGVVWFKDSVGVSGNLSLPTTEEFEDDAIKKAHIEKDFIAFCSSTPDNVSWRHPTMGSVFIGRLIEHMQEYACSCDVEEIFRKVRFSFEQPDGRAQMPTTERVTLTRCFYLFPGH
Procedure, shortened: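 Ac-YVAD-AMC substrate, 10 µM final. Enzyme at 0.5 units per assay is preincubated 10 min at 37 °C with compound in DMSO, single doses 5 pM–500 µM final. Substrate is then added and reacts 10 more min. AMC is read at ex 360/em 460 nm. IC50 comes from nonlinear regression, mean ± SD of three assays.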

[2] = target: T2, Caspase-3 (Homo sapiens, UniProt P42574); assay: Inhibition of human recombinant caspase 3 assessed as accumulation of cleaved fluorogenic 7-amino-4-methylcoumarin after 10 mins
T2 sequence (P42574 whole entry): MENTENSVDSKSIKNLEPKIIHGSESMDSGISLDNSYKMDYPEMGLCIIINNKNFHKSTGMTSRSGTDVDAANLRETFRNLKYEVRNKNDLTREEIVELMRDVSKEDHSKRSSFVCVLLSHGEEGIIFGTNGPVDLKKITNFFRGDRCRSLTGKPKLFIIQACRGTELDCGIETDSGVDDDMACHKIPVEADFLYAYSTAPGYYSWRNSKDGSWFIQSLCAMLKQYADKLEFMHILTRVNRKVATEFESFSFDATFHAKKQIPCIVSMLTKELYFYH
Procedure, shortened: (§1)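 Ac-DEVD-AMC substrate, 10 µM final. Enzyme at 0.5 units per assay is preincubated 10 min at 37 °C in reaction buffer with compound in DMSO at 5 pM–500 µM final. Substrate reacts a further 10 min. AMC fluorescence is read at 360/460 nm. IC50 by nonlinear regression, mean ± SD of three assays.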

[3] = target: T3, Caspase-7 (Homo sapiens, UniProt P55210); assay: Inhibition of human recombinant caspase 7 assessed as accumulation of cleaved fluorogenic 7-amino-4-methylcoumarin after 10 mins; procedure, shortened: as §1
T3 sequence (P55210 whole entry): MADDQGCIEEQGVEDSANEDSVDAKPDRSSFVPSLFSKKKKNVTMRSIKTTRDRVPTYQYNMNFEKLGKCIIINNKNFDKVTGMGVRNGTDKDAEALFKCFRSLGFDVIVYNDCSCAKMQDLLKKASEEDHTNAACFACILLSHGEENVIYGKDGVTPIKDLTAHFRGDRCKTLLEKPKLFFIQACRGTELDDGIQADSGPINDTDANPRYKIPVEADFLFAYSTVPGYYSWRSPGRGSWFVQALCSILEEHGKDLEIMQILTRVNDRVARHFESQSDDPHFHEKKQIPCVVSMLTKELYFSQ

[4] = target: T4, Caspase-6 (Homo sapiens, UniProt P55212); assay: Inhibition of human recombinant caspase 6 assessed as accumulation of cleaved fluorogenic 7-amino-4-methylcoumarin after 10 mins
T4 sequence (P55212 whole entry): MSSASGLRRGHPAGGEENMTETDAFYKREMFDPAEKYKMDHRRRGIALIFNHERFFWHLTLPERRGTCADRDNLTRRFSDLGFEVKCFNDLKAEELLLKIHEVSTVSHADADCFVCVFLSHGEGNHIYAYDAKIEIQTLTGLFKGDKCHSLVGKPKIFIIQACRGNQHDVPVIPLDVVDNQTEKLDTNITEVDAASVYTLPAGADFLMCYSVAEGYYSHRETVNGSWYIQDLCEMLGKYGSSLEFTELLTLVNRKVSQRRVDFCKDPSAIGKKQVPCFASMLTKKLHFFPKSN
Procedure, shortened: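 Substrate Ac-VEID-AMC at 10 µM final, added after the enzyme (0.5 units per assay) has been preincubated 10 min at 37 °C with compound in DMSO at single doses of 5 pM–500 µM. Reaction runs 10 min, then AMC is read at ex 360, em 460 nm. IC50 by nonlinear regression; mean ± SD, n=3.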

Q: What does the source list for CN1C(=O)C(=O)c2cc(S(=O)(=O)N3CCC[C@H]3COc3ccccc3)ccc21?
A: IC50 [1]: > 500000 nM; IC50 [2]: 2.4 nM; IC50 [3]: 304 nM; IC50 [4]: > 500000 nM

Q: COC[C@@H]1CCCN1S(=O)(=O)c1ccc2c(c1)C(=O)C(=O)N2CC(F)(F)CBr was tested. Which IC50 [2] did it give?
A: 1880 nM

Q: What about the IC50 [3] of the same compound?
A: 1660 nM

Q: Which results are given for COC[C@@H]1CCCN1S(=O)(=O)c1ccc2c(c1)C(=O)C(=O)N2Cc1ccc(OCC(O)CF)cc1 (stereo partly drawn)?
A: IC50 [1]: > 500000 nM; IC50 [2]: 145 nM; IC50 [3]: 5 nM; IC50 [4]: > 500000 nM

Q: COC[C@@H]1CCCN1S(=O)(=O)c1ccc2c(c1)C(=O)C(=O)N2CCC(O)CO (stereo partly drawn) was tested. Which IC50 [1] did it give?
A: > 500000 nM

Q: And the IC50 [2]?
A: 275 nM

Q: And the IC50 [3]?
A: 61 nM

Q: And the IC50 [4]?
A: > 500000 nM

Q: Which results are given for COC[C@@H]1CCCN1S(=O)(=O)c1ccc2c(c1)C(=O)C(=O)N2Cc1ccc(C(F)CBr)cc1 (stereo partly drawn)?
A: IC50 [1]: > 500000 nM; IC50 [2]: 43 nM; IC50 [3]: 16 nM; IC50 [4]: > 500000 nM

Q: Which IC50 [1] does the source give for C=CCOc1ccc(CN2C(=O)C(=O)c3cc(S(=O)(=O)N4CCC[C@H]4COC)ccc32)cc1 here?
A: > 500000 nM

Q: And the IC50 [2]?
A: 10 nM

Q: What about the IC50 [3] of the same compound?
A: 0.6 nM

Q: And the IC50 [4]?
A: > 500000 nM

Q: For C=CCCN1C(=O)C(=O)c2cc(S(=O)(=O)N3CCC[C@H]3COC)ccc21, which IC50 [1] is on record?
A: > 500000 nM

Q: What about the IC50 [2] of the same compound?
A: 31 nM

Q: And the IC50 [3]?
A: 50 nM

Q: What about the IC50 [4] of the same compound?
A: > 500000 nM

Q: With COC[C@@H]1CCCN1S(=O)(=O)c1ccc2c(c1)C(=O)C(=O)N2Cc1ccc(C(F)CO)cc1 (stereo partly drawn) as the compound, how does the IC50 [1] read?
A: > 500000 nM

Q: What about the IC50 [2] of the same compound?
A: 80 nM

Q: And the IC50 [3]?
A: 7.6 nM

Q: What about the IC50 [4] of the same compound?
A: > 500000 nM

Q: With COC[C@@H]1CCCN1S(=O)(=O)c1ccc2c(c1)C(=O)C(=O)N2CCC1CO1 (stereo partly drawn) as the compound, how does the IC50 [1] read?
A: > 500000 nM

Q: What about the IC50 [2] of the same compound?
A: 151 nM

Q: What about the IC50 [3] of the same compound?
A: 68 nM

Q: And the IC50 [4]?
A: > 500000 nM

Q: Which results are given for COC[C@@H]1CCCN1S(=O)(=O)c1ccc2c(c1)C(=O)C(=O)N2CCC(O)CF (stereo partly drawn)?
A: IC50 [1]: > 500000 nM; IC50 [2]: 3.6 nM; IC50 [3]: 99 nM; IC50 [4]: > 500000 nM

Q: COC[C@@H]1CCCN1S(=O)(=O)c1ccc2c(c1)C(=O)C(=O)N2Cc1ccc(OCC2CO2)cc1 (stereo partly drawn) was tested. Which IC50 [1] did it give?
A: > 500000 nM

Q: What about the IC50 [2] of the same compound?
A: 42 nM

Q: What about the IC50 [3] of the same compound?
A: 2.4 nM

Q: And the IC50 [4]?
A: > 500000 nM

Q: What does the source list for COC[C@@H]1CCCN1S(=O)(=O)c1ccc2c(c1)C(=O)C(=O)N2C[C@H](O)CO?
A: IC50 [1]: > 500000 nM; IC50 [2]: 11 nM; IC50 [3]: 43 nM; IC50 [4]: > 500000 nM

Q: Which results are given for C=CCN1C(=O)C(=O)c2cc(S(=O)(=O)N3CCC[C@H]3COC)ccc21?
A: IC50 [1]: > 500000 nM; IC50 [2]: 25 nM; IC50 [3]: 24 nM; IC50 [4]: > 500000 nM

Q: How did the IC50 [1] turn out when COC[C@@H]1CCCN1S(=O)(=O)c1ccc2c(c1)C(=O)C(=O)N2C[C@H]1CO1 was run?
A: 3160 nM

Q: And the IC50 [2]?
A: 17 nM

Q: And the IC50 [3]?
A: 9 nM

Q: What about the IC50 [4] of the same compound?
A: > 500000 nM

Q: How did the IC50 [1] turn out when C=CCCCCCCCCCN1C(=O)C(=O)c2cc(S(=O)(=O)N3CCC[C@H]3COC)ccc21 was run?
A: > 500000 nM

Q: What about the IC50 [2] of the same compound?
A: 74 nM

Q: And the IC50 [3]?
A: 111 nM

Q: And the IC50 [4]?
A: > 500000 nM

Q: Which IC50 [1] does the source give for C=Cc1ccc(CN2C(=O)C(=O)c3cc(S(=O)(=O)N4CCC[C@H]4COC)ccc32)cc1 here?
A: > 500000 nM

Q: And the IC50 [2]?
A: 9.3 nM

Q: What about the IC50 [3] of the same compound?
A: 7.2 nM

Q: And the IC50 [4]?
A: > 500000 nM

Q: For COC[C@@H]1CCCN1S(=O)(=O)c1ccc2c(c1)C(=O)C(=O)N2CCCCCCCCCC1CO1 (stereo partly drawn), which IC50 [1] is on record?
A: > 500000 nM

Q: And the IC50 [2]?
A: 23 nM

Q: What about the IC50 [3] of the same compound?
A: 61 nM

Q: What about the IC50 [4] of the same compound?
A: > 500000 nM

Q: COC[C@@H]1CCCN1S(=O)(=O)c1ccc2c(c1)C(=O)C(=O)N2Cc1ccc(C2CO2)cc1 (stereo partly drawn) was tested. Which IC50 [1] did it give?
A: > 500000 nM

Q: And the IC50 [2]?
A: 6.6 nM

Q: And the IC50 [3]?
A: 1.9 nM

Q: What about the IC50 [4] of the same compound?
A: > 500000 nM

Q: Which IC50 [1] does the source give for COC[C@@H]1CCCN1S(=O)(=O)c1ccc2c(c1)C(=O)C(=O)N2C[C@H](O)CF here?
A: > 500000 nM

Q: And the IC50 [2]?
A: 19 nM

Q: What about the IC50 [3] of the same compound?
A: 349 nM

Q: And the IC50 [4]?
A: > 500000 nM

Q: What does the source list for COC[C@@H]1CCCN1S(=O)(=O)c1ccc2c(c1)C(=O)C(=O)N2?
A: IC50 [1]: > 500000 nM; IC50 [4]: > 500000 nM

Q: For O=C1Nc2ccc(S(=O)(=O)N3CCC[C@H]3COc3ccccc3)cc2C1=O, which IC50 [1] is on record?
A: > 500000 nM

Q: And the IC50 [4]?
A: > 500000 nM
